For assay [1], the system named is Mus musculus. The assay can be described thus: Analgesic activity in sc dosed Swiss-Webster mouse time of peak effect. It is filed as functional.
Assay [2] relates to Mus musculus. The assay can be described thus: Analgesic activity in sc dosed Swiss-Webster mouse after 6.5 hrs. The assay is classed as functional, organism-based.
Assay [3] has as its system Mus musculus. The assay can be described thus: Analgesic activity in sc dosed Swiss-Webster mouse after 30 mins. It is filed as functional. The conditions noted are these: 0.5 h.
Assay [4] relates to Mus musculus. The assay can be described thus: Analgesic activity in Swiss-Webster mouse assessed as time required for sustainance of activity at 70 mg/kg, sc. The assay is classed as functional. The conditions noted are these: route subcutaneous.
For assay [5], the system named is Mus musculus. The assay can be described thus: Analgesic activity in Swiss-Webster mouse assessed as time required for sustainance of activity at 5 mg/kg, sc. The assay is classed as functional. The conditions noted are these: route subcutaneous.
For assay [6], the species on record is Mus musculus. The assay can be described thus: Narcotic agonist activity in morphine-dependent mouse assessed as suppression of abstinence. The assay is classed as functional, organism-based. The method in brief:
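Single-dose suppression test in morphine-dependent mice after withdrawal (method of Takemori et al.); compound given sc.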

The target of assay [7] is T1, Opioid receptors; mu/kappa/delta (Homo sapiens, UniProt P41145+P41143+P35372). The assay can be described thus: Ratio of IC50 for opiate receptor (unknown origin) after 10 mins in presence of NaCl to IC50 for opiate receptor (unknown origin) after 10 mins. The method in brief: (§1)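 [3H]naloxone 1.5×10^-9 M bound to a brain homogenate (Pert–Snyder method as modified by Pasternak, with a preincubation step), 10 min incubation. Run with and without 100 mM NaCl. Stereospecific binding was defined with 1×10^-6 M levallorphan. IC50 is the concentration giving 50% inhibition of stereospecific binding, and the ratio is IC50 with NaCl over IC50 without.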

The subject of assay [8] is Mus musculus. The assay can be described thus: Analgesic activity in Swiss-Webster mouse at 2 mg/kg, sc in presence of naloxone. It is filed as functional, organism-based. Further details: dose 2 mg/kg. Put shortly:
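Mice were pretreated with naloxone, then given blocker 2 mg/kg sc. After 2 h, when the naloxone effect had ended, morphine analgesia was tested in the same animals (modified D'Amour–Smith). Counts are responders per 10 mice.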

The test system of assay [9] is Mus musculus. The assay can be described thus: Analgesic activity in Swiss-Webster mouse assessed as time required for sustainance of activity at 2 mg/kg, sc. The conditions noted are these: route subcutaneous. The assay is classed as functional.
For assay [10], the system named is Mus musculus. The assay can be described thus: Inhibition of morphine sulfate-induced analgesic activity in Swiss-Webster mouse at 2 to 32 mg/kg, sc after 2 to 4 hrs. The assay is classed as functional, organism-based. The method in brief: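 Male Swiss-Webster mice received the maleimide blocker sc at 2, 8 or 32 mg/kg (40% propylene glycol). Morphine sulfate dose-response was run after reaction time returned to control (2, 3 or 4 h). Morphine ED50 and 95% limits were taken by Litchfield–Wilcoxon, and curve slopes were compared.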

For assay [11], the target named is T1, Opioid receptors; mu/kappa/delta. The assay can be described thus: Displacement of [3H]naloxone from opiate receptor (unknown origin) after 10 mins in presence of NaCl. The method in brief: as §1
(In general: In a radioligand displacement assay an active substance lowers the binding of a labelled ligand.)

For assay [12], the system named is Mus musculus. The assay can be described thus: Ratio of morphine ED50 to compound ED50 for sc dosed Swiss-Webster mouse. The assay is classed as functional.
In assay [13] the target is T1, Opioid receptors; mu/kappa/delta. The assay can be described thus: Displacement of [3H]naloxone from opiate receptor (unknown origin) after 10 mins.
Assay [14] has as its system Mus musculus. The assay can be described thus: Analgesic activity in Swiss-Webster mouse assessed as time required for sustainance of activity at 380 mg/kg, sc. It is filed as functional. The conditions noted are these: route subcutaneous.
Assay [15] deals with Mus musculus. The assay can be described thus: Inhibition of morphine sulfate-induced analgesic activity in Swiss-Webster mouse at 380 mg/kg, sc after 5.5 hrs. Further details: dose 380 mg/kg. The assay is classed as functional, organism-based. The method in brief: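 Male Swiss-Webster mice, 20–25 g. Challenge was 10 mg/kg morphine sulfate in 8–10 mice, read by the modified D'Amour–Smith test. Where block was seen, morphine ED50 (95% limits) was found by Litchfield–Wilcoxon.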

Active and inactive are the calls of the source. The calls are words filed in the database; no cut-off is given here.

T1 sequence (P35372 whole entry, looked up): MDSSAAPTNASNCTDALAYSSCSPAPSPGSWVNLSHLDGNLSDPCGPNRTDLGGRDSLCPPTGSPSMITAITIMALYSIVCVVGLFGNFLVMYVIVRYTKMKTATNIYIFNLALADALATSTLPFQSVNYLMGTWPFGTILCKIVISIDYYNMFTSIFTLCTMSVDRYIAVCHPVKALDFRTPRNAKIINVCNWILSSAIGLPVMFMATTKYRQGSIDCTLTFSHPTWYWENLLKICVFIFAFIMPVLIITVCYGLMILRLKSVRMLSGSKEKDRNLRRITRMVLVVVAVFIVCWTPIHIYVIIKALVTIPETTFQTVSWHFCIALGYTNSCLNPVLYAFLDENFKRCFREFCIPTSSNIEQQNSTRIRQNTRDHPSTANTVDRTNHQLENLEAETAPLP
T1 sequence (P41143 whole entry, looked up): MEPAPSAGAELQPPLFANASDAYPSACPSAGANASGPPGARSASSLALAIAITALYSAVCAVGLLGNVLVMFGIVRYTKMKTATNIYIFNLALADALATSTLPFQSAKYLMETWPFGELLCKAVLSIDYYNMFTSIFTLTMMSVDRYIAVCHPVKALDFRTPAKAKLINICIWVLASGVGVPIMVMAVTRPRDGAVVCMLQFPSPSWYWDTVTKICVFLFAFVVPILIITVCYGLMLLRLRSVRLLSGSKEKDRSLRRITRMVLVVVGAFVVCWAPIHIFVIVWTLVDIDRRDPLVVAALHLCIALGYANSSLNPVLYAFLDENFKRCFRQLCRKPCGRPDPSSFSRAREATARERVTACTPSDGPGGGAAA
T1 sequence (P41145 whole entry, looked up): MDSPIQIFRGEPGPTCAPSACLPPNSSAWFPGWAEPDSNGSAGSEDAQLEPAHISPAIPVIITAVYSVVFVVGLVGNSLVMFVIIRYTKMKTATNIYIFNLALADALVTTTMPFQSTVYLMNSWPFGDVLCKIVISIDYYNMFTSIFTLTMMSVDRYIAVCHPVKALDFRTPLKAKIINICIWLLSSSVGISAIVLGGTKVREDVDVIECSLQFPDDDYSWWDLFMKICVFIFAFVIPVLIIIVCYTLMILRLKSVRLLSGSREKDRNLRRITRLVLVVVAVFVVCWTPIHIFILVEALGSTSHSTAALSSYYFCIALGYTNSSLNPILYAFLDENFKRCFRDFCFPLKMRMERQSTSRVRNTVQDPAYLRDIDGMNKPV

`O=C(CBr)Nc1ccccc1CCN1CC[C@]23CCCC[C@H]2[C@H]1Cc1ccc(O)cc13`: the figures for the Time with Mus musculus [1] and in the assay with Mus musculus [4] were 30 min and 6.5 h, respectively. In the assay on Mus musculus [2], the outcome was Active. The median effective dose (ED50) (as a rule, the midpoint of the dose-response relation) in the assay on Mus musculus [3] stood at 16 mg/kg.

As to `CC(=O)Oc1ccc2c(c1)[C@@]13CCCC[C@H]1[C@@H](C2)N(CCc1ccc(N2C(=O)C=CC2=O)cc1)CC3`, the Time in the assay with Mus musculus [1] is 30 min; in the assay on Mus musculus [5], 4 h. For the same compound, in the assay listed under Mus musculus [6], the inhibition result was “Active”. In addition, in the assay on Mus musculus [3], it took a dose of 0.59 mg/kg to reach the 50% effect level (ED50).

As to `O=C1C=CC(=O)N1c1ccc(CCN2CC[C@]34CCCC[C@H]3[C@H]2Cc2ccc(O)cc24)cc1`, the Ratio IC50 in [7] is over 10. Further, the Time was found to be 30 min in the assay with Mus musculus [1] and 2 h with Mus musculus [9]. Also, the result with Mus musculus [8] was inactive. Moreover, the inhibition result in the assay on Mus musculus [10] and in the assay filed under Mus musculus [6] was “Active” in each case. Moreover, the IC50 came out at 5.7 ×10⁻⁸ M in assay [11] and 5.3 nM in [13]. In the assay with Mus musculus [3], this compound gave a median effective dose (ED50) of 1.1 mg/kg. Also, in the assay with Mus musculus [12], the “Ratio ED50” value is 4.

`CCOC(=O)/C=C/C(=O)Nc1cccc(CCCN2CC[C@]34CCCC[C@H]3[C@H]2Cc2ccc(O)cc24)c1`: the results for the Time in the assay with Mus musculus [1] and in the assay on Mus musculus [14] were 30 min and 5.5 h, respectively. In addition, in the assay on Mus musculus [3], the 50% effect level (ED50) was put at a dose of 76.5 mg/kg. Further, the inhibition entry in the assay on Mus musculus [15] is “Active”.

The values are drawn from ChEMBL document CHEMBL3272313, “3-Hydroxy-17-aralkylmorphinans as potential opiate receptor-site-directed alkylating agents” (J Med Chem, 1977).
